Measured values: PubChem BioAssay AID1216 (Sanford-Burnham Center for Chemical Genomics, 2008)
The whole screen tested about 190,000 compounds, of which about 660 (0.35%) were called active. This excerpt belongs to a sample that is enriched for actives. A number with no mark means an inactive call.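 The calls were made as follows: active = activation factor of 2 or more at 20 µM; inactive = the rest.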

These compounds were tested against Mannose-6-phosphate isomerase (Homo sapiens) (UniProt P34949) (assay: MPI activation at elevated mannose 6-phosphate – biochemical, fluorescence intensity, near-saturating mannose 6-phosphate, primary screen (AID 1216)). Conditions: coupled PMI enzyme assay, resazurin fluorescence, 20 min; at 20 µM; active compounds read high; 1 = untreated enzyme, 0 = substrate-free blank.
Chain of Mannose-6-phosphate isomerase (Homo sapiens) (P34949 whole entry, looked up): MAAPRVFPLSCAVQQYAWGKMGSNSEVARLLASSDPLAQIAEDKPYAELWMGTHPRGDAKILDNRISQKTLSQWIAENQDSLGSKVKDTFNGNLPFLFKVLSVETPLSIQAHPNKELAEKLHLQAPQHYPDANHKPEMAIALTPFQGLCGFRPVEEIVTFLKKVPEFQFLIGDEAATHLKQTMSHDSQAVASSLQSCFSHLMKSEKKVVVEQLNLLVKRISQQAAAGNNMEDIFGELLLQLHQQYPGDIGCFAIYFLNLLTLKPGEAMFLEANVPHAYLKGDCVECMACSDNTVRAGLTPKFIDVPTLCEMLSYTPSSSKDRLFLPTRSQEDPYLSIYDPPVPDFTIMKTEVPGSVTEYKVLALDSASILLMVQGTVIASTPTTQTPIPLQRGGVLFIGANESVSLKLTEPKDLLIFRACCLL
Outline: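 Test system: human PMI in coupled enzyme assay; Input: PMI at 15 ng/mL final; Medium: HEPES buffer, pH 7.4; Schedule: 20 min incubation at room temperature; Technique: resorufin fluorescence at Ex 544/Em 590 nm; Compound: 20 µM single dose; Probe or stimulus: Near-saturating mannose-6-phosphate, 1.0 mM.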

Row | Compound | activation factor
1 | O=C(COc1ccc(-c2ccccc2)cc1)NN=C1CCCC1 | 1
2 | Cc1ccc(/C(N)=N/OC(=O)COc2ccc(Cl)c(C)c2)cc1 | 1
3 | Cc1ccc(-c2nn(-c3cccc(F)c3)cc2CNCCc2ccncc2)o1 | 1
4 | COc1ccc(-n2nc(C(=O)Nc3cc(OC)c(OC)c(OC)c3)c3ccccc3c2=O)c(OC)c1 | 0.9
5 | CCOC(=O)C1=C(C)NC(C)=C(C(=O)OCC)C1c1ccccn1 | 1
6 | CCC(=O)NC(=Nc1nc2ccccc2s1)NC(=O)CC | 1.1
7 | Cc1ccc(OCc2n[nH]c(=S)n2-c2ccc(C)cc2)cc1 | 0.8
8 | COc1ccc(Br)cc1/C=N/NC(=O)c1cccc(S(=O)(=O)N2CCOCC2)c1 | 1
9 | Cn1c(CO)cnc1SCc1ccccc1 | 1.1
10 | O=C(COC(=O)c1ccc(F)cc1)Nc1nc2ccc([N+](=O)[O-])cc2s1 | 1
11 | Cc1c(-c2cccc(Cl)c2)nc2ccccc2c1C(=O)OCC(=O)N(C)C1CCS(=O)(=O)C1 (centres undefined) | 1
12 | COc1ccc(CNC2CCCCC2)cc1 | 1
13 | COc1ccccc1N1N=C(c2cccs2)CC1c1ccccc1 (centres undefined) | 1.2
14 | CSc1ncccc1C(=O)OCc1ccc(Br)cc1 | 1
15 | O=C(NNC(=O)c1cccnc1)Nc1ccccc1 | 1.1
16 | CCn1c(SCC(=O)N(C)C2CCS(=O)(=O)C2)nnc1-c1cccs1 (centres undefined) | 1.1
17 | COc1ccc(Cc2nnc(SC)[nH]c2=O)cc1 | 2 (active)
18 | Cc1ccc2nc(NCCCNC(=O)c3cnccn3)c(C#N)cc2c1 | 0.9
19 | COc1cc(C(=O)OCc2ccc([N+](=O)[O-])cc2)cc(OC)c1OC | 2 (active)
20 | Cc1cccc(C)c1NC(=O)CNC(=O)Cc1ccc(Br)cc1 | 1
21 | COc1cc(/C=C(/NC(=O)c2ccc(Cl)cc2Cl)C(=O)O)cc(OC)c1OC | 1
22 | Cc1ccc(N=C2NC(=O)/C(=C/C=C/c3ccco3)S2)cc1C | 2 (active)

Row | Compound | activation factor
23 | Cn1nc(-c2ccccc2)c(CO)c1Sc1ccccc1 | 1
24 | CCOC(=O)N1CCC(=NNC(N)=O)CC1 | 1
25 | Cc1ccc(N/C(N)=N/c2nc(C(F)(F)F)cc(C(F)(F)F)n2)cc1 | 1.1
26 | O=C(CSc1ncccn1)NCCc1ccccc1 | 1
27 | CC(CCO)Nc1nc2c([nH]1)c(=O)n(C)c(=O)n2C (centres undefined) | 0.9
28 | Cc1cc(OCCCN2CCN(Cc3ccccc3)CC2)ccc1[N+](=O)[O-] | 1
29 | Cc1ccnc(NC(=O)CCC(=O)N(CC(=O)NCCc2ccccc2)Cc2cccs2)c1 | 1
30 | O=C(O)c1ccc(N/N=C/c2cn(-c3ccccc3)nc2-c2cccs2)cc1 | 1.7
31 | Cc1ccc(N(CCC(=O)O)S(=O)(=O)c2cccc(C(F)(F)F)c2)cc1 | 1.1
32 | CCN(CC)CCN1C(=O)C(=O)/C(=C(/O)c2ccccc2)C1c1ccccc1F (centres undefined) | 1
33 | COc1ccc(C2CC(c3cccs3)=NN2c2ccc(F)cc2)cc1OC (centres undefined) | 2.2 (active)
34 | CC(NC(=O)C(=O)N/N=C/c1ccc(Cl)cc1)c1ccccc1 (centres undefined) | 1.1
35 | CC(CC(=O)Nc1ccccc1)n1ccnc1 (centres undefined) | 1
36 | O=C(NNc1cc(Cl)ccc1Cl)c1cccnc1Cl | 2 (active)
37 | COc1ccc(C(=O)/C=C/c2ccc(OC3CSC3)cc2)cc1 | 0.9
38 | CCCC(=O)Nc1cccc(NC(=S)NC(=O)C(C)Oc2ccc(Cl)cc2Cl)c1 (centres undefined) | 1
39 | COc1ccc(Cc2nnnn2CC(=O)O)cc1 | 1.1
40 | CCOC(=O)C(CC)/C(C)=N\NC(=O)c1cccc(C)c1 (centres undefined) | 0.9
41 | CC1=C(C)CC(C(=O)NNC(=O)c2csc3c2CCC(C(C)(C)C)C3)C(C(=O)O)C1 (centres undefined) | 1
42 | O=[N+]([O-])c1ccc(N2CCN(S(=O)(=O)c3ccccc3)CC2)cc1N1CCc2ccccc2C1 | 0.9
43 | C(=N/Nc1cc(N2CCOCC2)nc(N2CCOCC2)n1)/c1ccccc1 | 0.4
44 | COc1ccccc1NC(=O)C1=C(C)Nc2nc3ccccc3n2C1c1cccs1 (centres undefined) | 1

Row | Compound | activation factor
45 | O=C(/C=C\NCC(=O)c1ccccc1)c1ccccc1 | 2.5 (active)
46 | O=C1CC(c2ccccc2)C(=O)N1c1cccc(O)c1 (centres undefined) | 0.9
47 | Nc1ncc(-c2cc3ccccc3oc2=O)s1 | 0.8
48 | COC(=O)Cc1nc2ccccc2[nH]1 | 1
49 | O=c1oc2ccccc2cc1-c1cn(-c2ccccc2)c(=S)[nH]1 | 2.3 (active)
50 | OCCC#Cc1ccc(CN2CCN(Cc3ccsc3)C(CCO)C2)cc1 (centres undefined) | 1
51 | CSc1c(SCc2ccccc2)cnn(Cc2ccccc2)c1=O | 2.4 (active)
52 | CC1Cc2ccccc2N1C(=O)CSc1nnc(-c2ccc(S(=O)(=O)N3CCCC3)cc2)n1C (centres undefined) | 0.4
53 | Cc1cc(C)cc(C(=O)NCC(=O)OCC(=O)N2CCCCC2)c1 | 1.2
54 | COc1cccc(CN2CCNC(=O)C2CC(=O)N(C)CCc2ccccn2)c1 (centres undefined) | 0.7
55 | Cc1ccc(CNC(=O)COc2ccc3c(c2)CCC3)cc1 | 1
56 | Cc1ccc(C2=NN(C(=O)COc3ncnc4ccccc34)C(c3ccco3)C2)cc1 (centres undefined) | 0.8
57 | O=C(Nc1ccccc1)c1cc2ccccc2[nH]1 | 0.9
58 | CCNC(=S)NNC(=O)c1ccc2ncccc2c1 | 1
59 | COc1ccc(NC(=O)c2sc(N3CCOCC3)nc2-c2ccccc2)c(OC)c1 | 1
60 | CCOc1ccc(C2c3[nH]c4ccccc4c3CCN2Cc2cn(CC)nc2C)cc1 (centres undefined) | 0.8
61 | CCN(CC)S(=O)(=O)c1cc([N+](=O)[O-])ccc1N=Nc1c(O)n(C)c2ccccc12 | 1.1
62 | O=C(CNC(=O)c1cc(=O)[nH]c2ccccc12)Nc1ccc(F)c(F)c1 | 0.9
63 | Cn1cc(C(=O)NCc2ccccc2F)cn1 | 1
64 | COC(=O)c1[nH]c2cccc(C)c2c1NC(=O)CN1CCCc2ccccc21 | 2.1 (active)
